Measured values published in ChEMBL document CHEMBL3297741, “Cytotoxic cleistanthane and cassane diterpenoids from the entomogenous fungus Paraconiothyrium hawaiiense” (J Nat Prod, 2014).
Activity calls are given as the source filed them. No cut-off for these calls is given here.

Columns and labels:
Assay type in all cases: functional, cell-based
T-24 = assay: Cytotoxicity against human T24 cells at 50 uM after 48 hrs by […]
In short: (§1)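 Single concentration of 50 μM tested in the MTS proliferation assay. Cells were seeded at (2−5) × 10^3 per well and attached overnight. Compound was diluted in medium from 100 mM DMSO stock, alongside a 0.1% DMSO vehicle. Plates were incubated 48 h at 37 °C in humidified 5% CO2. MTS was added for 90 min at 37 °C, then absorbance read at 490 nm. Run in triplicate.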

A549 [1] = assay: Cytotoxicity against human A549 cells at 50 uM after 48 hrs by […]; in short: as §1
HCT-116 [2] = assay: Cytotoxicity against human HCT116 cells at 50 uM after 48 hrs by […]; in short: as §1
MCF7 [3] = assay: Cytotoxicity against human MCF7 cells at 50 uM after 48 hrs by […] assay; in short: as §1
HeLa [4] = assay: Cytotoxicity against human HeLa cells at 50 uM after 48 hrs by […]; in short: as §1
HCT-116 [5] = assay: Cytotoxicity against human HCT116 cells after 48 hrs by […]; settings: HCT-116, 48 h
In short: (§2)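 MTS read-out. Cells were seeded at (2−5) × 10^3 per well, depending on growth rate, and attached overnight. Medium was then replaced with medium holding serial dilutions of compound from 100 mM DMSO stocks, with 0.1% DMSO vehicle and cisplatin control. Plates were incubated 48 h at 37 °C in humidified 5% CO2. MTS was added for 90 min at 37 °C in the dark, and absorbance read at 490 nm. Triplicate runs gave IC50.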

[6] = Cytotoxicity against human T24 cells after 48 hrs by […]; settings: T-24, 48 h; in short: as §2
HeLa [7] = assay: Cytotoxicity against human HeLa cells after 48 hrs by […]; in short: as §2
A549 [8] = assay: Cytotoxicity against human A549 cells after 48 hrs by […]; settings: A549, 48 h; in short: as §2
MCF7 [9] = assay: Cytotoxicity against human MCF7 cells after 48 hrs by […]; settings: MCF7, 48 h; in short: as §2

Row | Structure (SMILES) | inhibition (T-24) | inhibition (A549 [1]) | inhibition (HCT-116 [2]) | inhibition (MCF7 [3]) | inhibition (HeLa [4]) | IC50 (HCT-116 [5]) [µM] | IC50 [6] [µM] | IC50 (HeLa [7]) [µM] | IC50 (A549 [8]) [µM] | IC50 (MCF7 [9]) [µM]
1 | C=CC1=CC[C@H]2[C@@H](CC(=O)[C@@]3(O)[C@@]4(C)C(=O)O[C@H]4CC[C@]23C)[C@H]1C | inactive | inactive | inactive | inactive | inactive | – | – | – | – | –
2 | C=C[C@@H]1C(=C)CC[C@H]2[C@H]1CC(=O)[C@@]1(O)[C@@]3(C)C(=O)O[C@H]3CC[C@]21C | – | – | – | – | – | 6.23 | 4.26 | 2.84 | 7.48 | 7.43
3 | C=C[C@@H]1C(=C)CC[C@H]2[C@H]1C[C@H]1OC(=O)[C@@]3(C)[C@H](OC(C)=O)CC[C@@]2(C)[C@@]13O | – | – | – | – | – | 37.3 | 20.7 | 43.7 | 43.6 | 23.4
4 | C=C[C@@H]1C(=C)CC[C@H]2[C@H]1C[C@H]1OC(=O)[C@@]3(C)[C@H](O)CC[C@@]2(C)[C@@]13O | – | – | – | – | – | – | – | 50.3 | – | –
